74 compounds from ChEMBL document CHEMBL3351891, “Synthesis and structure-activity relationships of lapacho analogues. 2. Modification of the basic naphtho[2,3-b]furan-4,9-dione, redox activation, and suppression of human keratinocyte hyperproliferation by 8-hydroxynaphtho[2,3-b]thiophene-4,9-diones” (J Med Chem, 2014) can be followed below.

Some results are limits rather than exact numbers.

Data set [1] concerns HaCaT. The data set is described as follows: Antihyperproliferative activity against human HaCaT cells assessed as inhibition of cell growth after 48 hrs by phase contrast microscopy. Type of data set: functional, cell-based. The method, boiled down:
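Immortalized human HaCaT keratinocytes incubated with compound for 48 h; growth determined by counting dispersed cells under phase contrast microscopy. Inhibition = (1 − test/control) × 100, test N = 3 vs control N = 6−8, Student's t test; IC50 by nonlinear regression.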

Data set [2] can be described thus: Induction of superoxide generation measured per U of enzyme in presence of NQO-1. The format is physicochemical. The procedure, abridged:
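Human recombinant NQO-1 with NADPH and compound ([…]); superoxide followed spectrophotometrically as SOD-inhibitable cytochrome c reduction, with catalase and DTPA added. Rate as μmol/L/min per U enzyme; mean ± SD, N ≥ 3.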

Data set [3] deals with HaCaT. In words: Induction of superoxide generation in human HaCaT cells assessed as apoptotic cells at 5 umol/L for 18 hrs chronic treatment (reference value: 3 +/- 1%). Type of data set: functional.
The subject of data set [4] is HaCaT. In words: Induction of superoxide generation in human HaCaT cells assessed as mean fluorescence intensity at 50 umol/L for 30 mins acute treatment (reference value: 7.1 +/- 5.2 no unit). Type of data set: functional.
The test system of data set [5] is HaCaT. In words: Induction of superoxide generation in human HaCaT cells assessed as apoptotic cells at 5 umol/L for 18 hrs chronic treatment in presence of dicoumarol NQO-1 inhibitor (reference value: 4.3 +/- 2.6%). The format is functional.
Data set [6] in a line: Induction of superoxide generation measured per 2 mU of enzyme in presence of cytochrome P450 oxidoreductase. Type of data set: physicochemical. The method, boiled down:
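Human recombinant NADPH–cytochrome P450 oxidoreductase with compound ([…]); spectrophotometric SOD-inhibitable reduction of succinoylated cytochrome c, with catalase and DTPA present. Rate given as μmol/L/min per 2 mU enzyme; mean ± SD, N ≥ 3.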

The test system of data set [7] is HaCaT. In words: Induction of superoxide generation in human HaCaT cells assessed as mean fluorescence intensity at 5 umol/L for 18 hrs chronic treatment (reference value: 367.5 +/- 80.1 no unit). Type of data set: functional.
For data set [8], the system named is HaCaT. In words: Induction of superoxide generation in human HaCaT cells assessed as mean fluorescence intensity at 5 umol/L for 18 hrs chronic treatment in presence of dicoumarol NQO-1 inhibitor (reference value: 407.6 +/- 68.7 no unit). The format is functional.
Data set [9] relates to HaCaT. In words: Antihyperproliferative activity against human HaCaT cells assessed as LDH release at 2 umol/L after 4 hrs. Type of data set: functional. The method, boiled down: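 HaCaT keratinocytes exposed to test compound (2 μM) for 4 h at 37 °C; extracellular LDH in supernatant measured by UV method with pyruvate and NADH, reported as mU/mL. Vehicle control 0.2% DMSO in medium; Brij 35 with ultrasound as positive control; N = 3.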
Background: Release of lactate dehydrogenase indicates damage to the cell membrane.

A word on the IC50: it is the concentration that gives 50% inhibition. In the case of `O=C1c2ccccc2C(=O)c2[nH]cnc21`, the IC50 in data set [1] is over 30 µM.
Still for that read-out and setting: the same measure for `CCOC(=O)c1cc2c(s1)C(=O)c1c(OC)cccc1C2=O`: 2.87 µM.
`O=C1c2ccsc2C(=O)c2c(O)cccc21`: the Activity in data set [2] was 0.3 µmol/L/min; in data set [3], 4.9%; in data set [5], 6.1%; in data set [6] it was 1.8 µmol/L/min. In data set [1], the IC50 worked out at 2.75 µM. The figures for the Flu intensity in data set [4], in data set [7] and in [8] were 23.8, 610.6 and 717.7, respectively.
Regarding `O=C1c2ccsc2C(=O)c2c(Cl)cccc21`, the IC50 in data set [1] was found to be 3.77 µM.
On to `Nc1cccc2c1C(=O)c1sccc1C2=O`, for which, in data set [1], the IC50 was over 30 µM.
Consider `CC(=O)Nc1cccc2c1C(=O)c1sccc1C2=O`, for which the IC50 in [1] turned out to be 2.76 µM.
Still for that read-out and setting: the same measure for `O=C1c2sccc2Cc2cccc(O)c21`: 2.5 µM.
`O=C1c2ccccc2C(=O)c2[se]ccc21`: the IC50 in data set [1] is 6.12 µM.
Turning to `O=C1c2ccccc2C(=O)c2[nH]ccc21`, the IC50 in data set [1] was over 30 µM.
The same measure, in the same setting: the same measure for `Cn1cnc2c1C(=O)c1ccccc1C2=O`: over 30 µM; for `O=C1c2ccccc2C(=O)c2ocnc21`: 0.9 µM.
The same measure, in the same setting: as for `O=C1c2ccccc2C(=O)c2scnc21`, the figure is 1.2 µM.
For the compound `CC(=O)c1cc2c(s1)C(=O)c1c(O)cccc1C2=O`, the Activity turned out to be 0.6 µmol/L/min in data set [2], 23% in data set [3], 7.3% in data set [5] and 1.1 µmol/L/min in [6]. Also, the IC50 in [1] turned out to be 0.4 µM. The values for the Flu intensity in data set [4], in data set [7] and in data set [8] were 23.7, 921.4 and 813, respectively.
As to `COc1cccc2c1C(=O)c1sc(C(C)=O)cc1C2=O`, in data set [1], the IC50 came out at 3.5 µM.
Consider `CC(=O)c1cc2c(s1)C(=O)c1c(Cl)cccc1C2=O`, for which, in data set [1], the IC50 was found to be 1.28 µM.
In the case of `CC(=O)c1nc2c([nH]1)C(=O)c1ccccc1C2=O`, in data set [1], the half-maximal inhibitory concentration (IC50) is over 30 µM.
Consider `CC(=O)c1nc2c(n1C)C(=O)c1ccccc1C2=O`, for which the IC50 in data set [1] is over 30 µM.
Still for that read-out and setting: the same measure for `Cc1ccc2c(c1O)C(=O)c1sccc1C2=O`: 5.3 µM; for `CCc1ccc2c(c1O)C(=O)c1sccc1C2=O`: 11.4 µM.
The same measure, in the same setting: as for `O=C(O)Cc1ccc2c(c1O)C(=O)c1sccc1C2=O`, the figure is 21.5 µM; as for `COC(=O)Cc1ccc2c(c1O)C(=O)c1sccc1C2=O`, 2.8 µM; as for `CCOC(=O)Cc1ccc2c(c1O)C(=O)c1sccc1C2=O`, 2.1 µM.
In the case of `CCCOC(=O)Cc1ccc2c(c1O)C(=O)c1sccc1C2=O`, the 50% inhibitory concentration (IC50) in [1] was determined as 4.5 µM.
In the case of `O=C(Cc1ccc2c(c1O)C(=O)c1sccc1C2=O)OCc1ccccc1`, in [1], the IC50 is over 30 µM.
With `O=C1c2ccsc2C(=O)c2c1ccc(Cc1ccco1)c2O`, in [9], the Activity is listed as 127 mU/ml. Also, the IC50 in [1] is 8.5 µM.
With `O=C1c2ccsc2C(=O)c2c1ccc(Cc1ccccc1)c2O`, in data set [9], the Activity is on record as 107 mU/ml. Moreover, in data set [1], the half-maximal inhibitory concentration (IC50) amounted to 10.1 µM.
For `Cc1ccc(Cc2ccc3c(c2O)C(=O)c2sccc2C3=O)cc1`, the 50% inhibitory concentration (IC50) in data set [1] came to 13.8 µM.
Same read-out and setting: the same measure for `O=C1c2ccsc2C(=O)c2c1ccc(Cc1ccc(C(F)(F)F)cc1)c2O`: 16.7 µM; for `N#Cc1ccc(Cc2ccc3c(c2O)C(=O)c2sccc2C3=O)cc1`: 14.2 µM.
Still for that read-out and setting: as for `O=C(O)c1ccccc1Cc1ccc2c(c1O)C(=O)c1sccc1C2=O`, the figure is 25.7 µM; as for `O=C(O)c1ccc(Cc2ccc3c(c2O)C(=O)c2sccc2C3=O)cc1`, over 30 µM; as for `COC(=O)c1ccccc1Cc1ccc2c(c1O)C(=O)c1sccc1C2=O`, 19.1 µM.
Turning to `COC(=O)c1ccc(Cc2ccc3c(c2O)C(=O)c2sccc2C3=O)cc1`, the IC50 in data set [1] was over 30 µM.
Same read-out and setting: as for `COc1ccc(Cc2ccc3c(c2O)C(=O)c2sccc2C3=O)cc1`, the figure is 23.2 µM; as for `COc1ccc(Cc2ccc3c(c2O)C(=O)c2sccc2C3=O)cc1OC`, over 30 µM.
With `O=C1c2ccsc2C(=O)c2c1ccc(CO)c2O`, the Activity in [9] was 214 mU/ml. Besides, the half-inhibitory concentration (IC50) in [1] was determined as 1.2 µM.
For `CC(=O)c1cc2c(s1)C(=O)c1c(ccc(CO)c1O)C2=O` the same measures were 284 mU/ml and 0.7 µM.
Consider `O=Cc1cc2c(s1)C(=O)c1c(O)cccc1C2=O`, for which the IC50 in [1] amounted to 1 µM.
For `CCC(=O)c1cc2c(s1)C(=O)c1c(O)cccc1C2=O`, in data set [9], the Activity was 244 mU/ml. Besides, the IC50 in data set [1] was determined as 0.38 µM.
In the case of `CC(C)C(=O)c1cc2c(s1)C(=O)c1c(O)cccc1C2=O`, the IC50 in data set [1] came out at 0.45 µM.
Still for that read-out and setting: the same measure for `O=C(Cc1ccccc1)c1cc2c(s1)C(=O)c1c(O)cccc1C2=O`: 4.42 µM; for `O=C(CCc1ccccc1)c1cc2c(s1)C(=O)c1c(O)cccc1C2=O`: over 30 µM; for `O=C(COc1ccccc1)c1cc2c(s1)C(=O)c1c(O)cccc1C2=O`: 11.2 µM.
`O=C(c1ccccc1)c1cc2c(s1)C(=O)c1c(O)cccc1C2=O`: the Activity in data set [9] worked out at 419 mU/ml. Moreover, in data set [1], the IC50 came to 0.8 µM.
Take `O=C(c1ccc(Cl)cc1)c1cc2c(s1)C(=O)c1c(O)cccc1C2=O`: the IC50 in data set [1] is 5.64 µM.
As to `COc1ccc(C(=O)c2cc3c(s2)C(=O)c2c(O)cccc2C3=O)cc1`, the half-inhibitory concentration (IC50) in data set [1] was 4.72 µM.
`COc1ccc(C(=O)c2cc3c(s2)C(=O)c2c(O)cccc2C3=O)c(O)c1`: in [1], the IC50 came out at 7.07 µM.
As for `O=C(c1cccs1)c1cc2c(s1)C(=O)c1c(O)cccc1C2=O`, the Activity in [9] is on record as 158 mU/ml. Also, the IC50 in data set [1] came out at 0.29 µM.
In the same order, the values of `O=C(c1cccnc1)c1cc2c(s1)C(=O)c1c(O)cccc1C2=O` are 154 mU/ml and 0.3 µM.
Consider `O=C(O)c1cc2c(s1)C(=O)c1c(O)cccc1C2=O`, for which the 50% inhibitory concentration (IC50) in data set [1] was over 30 µM.
`CCOC(=O)c1cc2c(s1)C(=O)c1c(O)cccc1C2=O`: the Activity in [9] was 233 mU/ml. Further, the IC50 in [1] is 0.76 µM.
For `CC(C)OC(=O)c1cc2c(s1)C(=O)c1c(O)cccc1C2=O`, the IC50 in [1] is 0.92 µM.
Same read-out and setting: as for `COc1ccc(COC(=O)c2cc3c(s2)C(=O)c2c(O)cccc2C3=O)cc1`, the figure is 11.9 µM.
Still for that read-out and setting: the same measure for `O=C(OCCc1ccccc1)c1cc2c(s1)C(=O)c1c(O)cccc1C2=O`: over 30 µM.
Regarding `CCN(CC)C(=O)c1cc2c(s1)C(=O)c1c(O)cccc1C2=O`, the Activity in data set [9] is 330 mU/ml. For the same compound, in data set [1], the IC50 is 0.36 µM.
`CCc1noc(-c2cc3c(s2)C(=O)c2c(O)cccc2C3=O)n1`: the Activity in [2] was determined as 0.7 µmol/L/min; in data set [3] it was 77.6%; in [9], 150 mU/ml; in data set [5], 20.3%; in data set [6], 1 µmol/L/min. Also, the 50% inhibitory concentration (IC50) in data set [1] worked out at 0.19 µM. Moreover, the figures for the Flu intensity in data set [4], in [7] and in [8] were 20.9, 802.2 and 747, respectively.
As for `O=C1c2cc(-c3nc(CCc4ccccc4)no3)sc2C(=O)c2c(O)cccc21`, the IC50 in data set [1] amounted to 0.48 µM.
Take `COc1c2ccsc2c(OC)c2c(OC)cccc12`: the IC50 in data set [1] is over 30 µM.
The same measure, in the same setting: as for `CCC(=O)c1cc2c(OC)c3cccc(OC)c3c(OC)c2s1`, the figure is over 30 µM; as for `COc1c2cc(C(=O)c3cccnc3)sc2c(OC)c2c(OC)cccc12`, over 30 µM; as for `CCC(=O)c1cc2c(s1)C(=O)c1c(OC)cccc1C2=O`, 3.5 µM.
In the case of `COc1cccc2c1C(=O)c1sc(C(=O)c3cccnc3)cc1C2=O`, the half-maximal inhibitory concentration (IC50) in [1] is 5.7 µM.
On the same count and under the same terms, as for `CCOC(=O)c1cc2c(OC)c3cccc(OC)c3c(OC)c2s1`, the figure is over 30 µM; as for `CCc1noc(-c2cc3c(OC)c4cccc(OC)c4c(OC)c3s2)n1`, over 30 µM.
For the compound `CCc1noc(-c2cc3c(s2)C(=O)c2c(OC)cccc2C3=O)n1`, in data set [1], the concentration for half-maximal inhibition (IC50) was 3.52 µM.
On the same count and under the same terms, as for `O=C1c2ccsc2C(=O)c2c(O)ccc(O)c21`, the figure is 2.7 µM.
Same read-out and setting: as for `CC(=O)c1cc2c(s1)C(=O)c1c(O)ccc(O)c1C2=O`, the figure is 0.5 µM; as for `CCCCc1ccc2c(c1O)C(=O)c1sccc1C2=O`, over 30 µM; as for `COc1cccc2c1C(=O)c1sccc1C2=O`, 13.5 µM.
On the same count and under the same terms, as for `CC(=O)c1cc2c(s1)C(=O)c1ccccc1C2=O`, the figure is 0.44 µM.
On to `O=C1c2c(O)cccc2Cc2cccc(O)c21` [ANTHRALIN], for which the Activity in data set [9] is on record as 239 mU/ml.
The same measure, in the same setting: the same measure for `CC1(C)CCC2=C(O1)c1ccccc1C(=O)C2=O` [LAPACHONE]: 268 mU/ml.
As to `CC1=CC(=O)c2ccccc2C1=O` [MENADIONE], the Activity in data set [2] was 1 µmol/L/min; in [3] it was 4.8%; in data set [5], 3.1%; in [6], 2.1 µmol/L/min. Moreover, the Flu intensity in data set [4] turned out to be 44; in data set [7], 431.9; in data set [8], 457.2.
Take `O=C1c2ccccc2C(=O)c2sccc21` [THIOPHENONAPHTHOQUINONE]: the IC50 in data set [1] stood at 4.8 µM.
